Laboratory results: ChEMBL document CHEMBL3045565, “Microwave synthesis, characterization and bio-efficacy evaluation of novel chalcone based 6-carbethoxy-2-cyclohexen-1-one and 2H-indazol-3-ol derivatives” (Eur J Med Chem, 2013)
≈ marks a conversion by molar mass, not a printed value.

Experiments:
Assay type in all cases: functional
[1] = test system: Radical scavenging activity; assay: Antioxidant activity assessed as DPPH free radical scavenging activity at 0.8 ug/mL after 20 min by UV-Vis spectrophotometric analysis
Summary of the method: (§1)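 DPPH radical scavenging: samples held at room temperature for 20 min in the dark, then absorbance read at 517 nm. Control was DMSO without compound; methanol used for baseline correction. Percent scavenging calculated from absorbance relative to control.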

[2] = test system: Radical scavenging activity; assay: Antioxidant activity assessed as DPPH free radical scavenging activity at 0.1 ug/mL after 20 min by UV-Vis spectrophotometric analysis; summary of the method: as §1
[3] = test system: Radical scavenging activity; assay: Antioxidant activity assessed as DPPH free radical scavenging activity at 1 ug/mL after 20 min by UV-Vis spectrophotometric analysis; summary of the method: as §1
[4] = test system: Radical scavenging activity; assay: Antioxidant activity assessed as DPPH free radical scavenging activity at 0.2 ug/mL after 20 min by UV-Vis spectrophotometric analysis; summary of the method: as §1
[5] = test system: Radical scavenging activity; assay: Antioxidant activity assessed as DPPH free radical scavenging activity at 3 ug/mL after 20 min by UV-Vis spectrophotometric analysis; summary of the method: as §1
[6] = test system: Radical scavenging activity; assay: Antioxidant activity assessed as DPPH free radical scavenging activity at 0.4 ug/mL after 20 min by UV-Vis spectrophotometric analysis; summary of the method: as §1
[7] = test system: Radical scavenging activity; assay: Antioxidant activity assessed as DPPH free radical scavenging activity at 4 ug/mL after 20 min by UV-Vis spectrophotometric analysis; summary of the method: as §1
[8] = test system: Radical scavenging activity; assay: Antioxidant activity assessed as DPPH free radical scavenging activity at 0.6 ug/mL after 20 min by UV-Vis spectrophotometric analysis; summary of the method: as §1
[9] = test system: Radical scavenging activity; assay: Antioxidant activity assessed as DPPH free radical scavenging activity after 20 min by UV-Vis spectrophotometric analysis; design: concentration or dose not given beside the values
Summary of the method: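 DPPH radical scavenging: samples were held at room temperature for 20 min in the dark, and absorbance was read at 517 nm. The control contained DMSO without compound, and methanol was used for baseline correction. Scavenging percentage was calculated from the absorbances.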

[10] = test system: Radical scavenging activity; assay: Antioxidant activity assessed as DPPH free radical scavenging activity at 2 ug/mL after 20 min by UV-Vis spectrophotometric analysis; summary of the method: as §1

With `O=C(O)c1cc(O)c(O)c(O)c1` [GALLIC ACID] the Activity [1] was 34.4%, the Activity [2] was 13.9% and the Activity [3] was 41%. For the same molecule, the Activity [4] was 15.8%, the Activity [5] was 88.9% and the Activity [6] was 21.4%. The Activity [7] was 89.9%, the Activity [8] was 28% and the Activity [9] was 21.4%. It also gave an IC50 [9] of 1.28 µg/mL (≈ 7.52 µM) and an Activity [10] of 73.6%.
